Measurements taken from ChEMBL document CHEMBL1156343, “Bioactive acridone alkaloids from Swinglea glutinosa” (J Nat Prod, 2001).

Tests used:
[1] = Selectivity index, ratio of ED50 for human HeLa cells to IC50 for Plasmodium falciparum Nigerian after 24 hrs by [3H]hypoxanthine incorporation assay; assay type: functional
Outline: (§1)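 Ratio of HeLa ED50 to P. falciparum Nigerian-strain IC50 at the same exposure time (24 or 72 h). For the parasite, ring-stage cultures synchronized by gelatine flotation and sorbitol were used at 0.5–1% parasitemia and 1% hematocrit in human red cells with 5% AB+ serum. Compounds ran at final 50–0.01 μg/mL. Growth was read by [3H]-hypoxanthine incorporation, and IC50 was read graphically from inhibition curves.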

[2] = system: Plasmodium falciparum; assay: Antiplasmodial activity after 24 hrs against chloroquine-resistant Plasmodium falciparum FcM29 by [3H]hypoxanthine uptake; assay type: functional, organism-based
Outline: (§2)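 P. falciparum continuously cultured in human O± red cells, 1% hematocrit, RPMI 1640 with 25 mM Hepes, 30 mM NaHCO3, 5% human AB+ serum. Cultures synchronized daily by gelatine flotation and 5% sorbitol lysis. Tested mostly at ring stage, 0.5-1% parasitemia. DMSO stocks diluted serum-free to final 50-0.01 µg/mL (DMSO ≤1%). Three experiments in triplicate. IC50 read graphically from concentration versus percent inhibition curves.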

[3] = system: Plasmodium falciparum; assay: Antiplasmodial activity against chloroquine-resistant Plasmodium falciparum FcM29 after 72 hrs by [3H]hypoxanthine uptake; assay type: functional, organism-based; outline: as §2
[4] = system: Plasmodium falciparum; assay: Antiplasmodial activity after 24 hrs against chloroquine-sensitive Plasmodium falciparum Nigerian by [3H]hypoxanthine uptake; assay type: functional, organism-based; outline: as §2
[5] = system: Plasmodium falciparum; assay: Antiplasmodial activity after 72 hrs against chloroquine-sensitive Plasmodium falciparum Nigerian by [3H]hypoxanthine uptake; assay type: functional, organism-based; outline: as §2
[6] = Selectivity index, ratio of ED50 for human HeLa cells to IC50 for Plasmodium falciparum Nigerian after 72 hrs by [3H]hypoxanthine incorporation assay; assay type: functional; outline: as §1
[7] = Cytotoxicity against human HeLa cells after 24 hrs by [3H]hypoxanthine incorporation assay; assay type: cell-based; conditions: read-out: ED50
Outline: (§3)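 HeLa cells grown in RPMI 1640 with 25 mM Hepes, 30 mM NaHCO3 and 5% fetal calf serum. After trypsinization, cells were seeded at 2×10^4 cells/well. Compounds were taken from 10 mg/mL DMSO stocks and diluted in serum-free medium to final 100–0.02 μg/mL (DMSO ≤1% final). Growth was read by [3H]-hypoxanthine incorporation at 24 and 72 h against untreated wells. Three experiments, each in triplicate.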

[8] = Cytotoxicity against human HeLa cells after 72 hrs by [3H]hypoxanthine incorporation assay; assay type: cell-based; conditions: read-out: ED50; outline: as §3

| Structure (SMILES) | Ratio [1] | IC50 [2] [µM] | IC50 [3] [µM] | IC50 [4] [µM] | IC50 [5] [µM] | Ratio [6] | CC50 at 24 h [7] [µM] | CC50 at 72 h [8] [µM] |
| --- | --- | --- | --- | --- | --- | --- | --- | --- |
| Cn1c2c(O)cccc2c(=O)c2c(O)cc3c(c21)C=CC(C)(C)O3 | 7.7 | 10.2 | 6.8 | 11.1 | 8.7 | 9 | 85.5 | 78 |
| CC(C)=CCc1c(O)cc2c(c1O)c(=O)c1c(CC=C(C)C)ccc(O)c1n2C | 9 | 7.9 | 7.1 | 5.3 | 5.6 | 9.4 | 47.2 | 52.2 |
| CCN(CC)CCCC(C)Nc1ccnc2cc(Cl)ccc12 (centres undefined) [CHLOROQUINE PHOSPHATE] |  |  |  |  |  |  | > 100 | > 100 |
| COc1c(O)cc(O)c2c(=O)c3cccc(O)c3n(C)c12 [CITRUSININE-II] | 0.5 | 27.1 | 20.5 | 33 | 20.1 | 1.8 | 16.8 | 35.1 |
| COc1c(O)c(CC=C(C)C)c(O)c2c(=O)c3cccc(O)c3n(C)c12 [GLYCOCITRINE-IV] | 0.3 | 2 | 2.3 | 2.5 | 2.5 | 2.1 | 0.71 | 5.3 |
